An excerpt weighted towards active compounds, which were near 2.6% of everything screened.
5HT1E antag – blocks the human 5-HT1E serotonin receptor | P28566 | CHO 5-HT1E Ga15 NFAT-bla reporter, FRET, antagonist | inhibition, % at 6 µM | 0.99% of 65,000 active | AID 571;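 active = inhibition above a set limit, the mean inhibition across every tested compound plus 3 SD, cut at about 29% in these data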;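 note: signal is the 460 over 535 nm emission ratio of beta-lactamase substrate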
HTR1E agonist – activates the human 5-HT1E serotonin receptor. CHO 5-HT1E Ga15 NFAT-bla reporter, FRET; 0% DMSO wells, 100% control agonist wells. 0.69% of 65,000 active. activation, % at 6 µM. AID 574;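 active = activation above a set limit, the screen-wide mean activation plus 3 SD, cut at about 8.5% in these data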
HEK293 NFkB inh – lowers PMA/ionomycin-induced NF-kB signal in HEK293 cells | HEK-293 NF-kB luciferase reporter, luminescence | inhibition, % at 3 µM | 0.21% of 62,000 active;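 active = inhibition above the mean of all tested compounds plus 3 SD, cut at about 40% in these data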
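Signal: luciferase luminescence; Material: HEK-293 cells with stable firefly luciferase reporter driven by four HIV NF-kB elements; Probe or stimulus: PMA with ionomycin; Replication: tested once; Times: 1 h compound pretreatment, then 16 h stimulation at 37 °C, 5% CO2; Benchmarks: DMSO and 10 µM reference inhibitor; Evaluation: per-plate % inhibition versus controls.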
5HT1a antag – antagonists of human 5-HT1a serotonin receptor. CHO 5-HT1a Ga15 NFAT-bla reporter, antagonist mode. inhibition, % at 10 µM. 0.68% of 62,000 active. AID 612;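 active = inhibition above the mean of all tested compounds plus 3 SD, cut at about 43% in these data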;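 note: receptor stimulated by 5-CT agonist at 100 nM near EC80; beta-lactamase reporter measured by ratiometric fluorescence of a cleavable substrate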
Target sequence (P08908 whole entry, looked up): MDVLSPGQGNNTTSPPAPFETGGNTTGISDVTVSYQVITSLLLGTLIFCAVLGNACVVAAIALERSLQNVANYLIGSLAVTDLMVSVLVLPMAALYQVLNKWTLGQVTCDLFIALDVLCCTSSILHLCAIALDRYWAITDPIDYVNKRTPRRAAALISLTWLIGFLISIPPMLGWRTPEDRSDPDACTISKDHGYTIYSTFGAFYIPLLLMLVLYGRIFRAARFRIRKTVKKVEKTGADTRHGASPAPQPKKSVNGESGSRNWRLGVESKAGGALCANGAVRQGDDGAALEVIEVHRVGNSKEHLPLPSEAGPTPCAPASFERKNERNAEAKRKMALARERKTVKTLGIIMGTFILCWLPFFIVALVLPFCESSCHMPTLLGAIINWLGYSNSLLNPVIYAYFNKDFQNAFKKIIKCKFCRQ
5HT1a ag – agonists of human 5-HT1a serotonin receptor | CHO 5-HT1a Ga15 NFAT-bla reporter, FRET ratio; 0% basal, 100% maximal reference agonist | activation, % at 10 µM | 0.56% of 65,000 active;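 active = activation above the screen-wide mean activation plus 3 SD, cut at about 19% in these data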
Each line names hits and unclear results; the compound was inactive in the other large screens.

O=c1oc2ccccc2n1Cc1ccccc1Cl	none
COc1ccc(NC(=O)c2cccc(Cn3cc(Br)cn3)c2)cn1	none
Cc1ccc(-n2c(SCC(=O)N3CCOCC3)nnc2-c2cccnc2)cc1C	HTR1E agonist 44
CC(=O)NCCn1c(SCc2cc(=O)n3cc(Cl)ccc3n2)nc2ccccc2c1=O	none
N#CC1=C(N)SC(N)=C(C#N)C1CCC1CCCCC1	none
COc1ccc(CNc2nc3c(c(C(F)(F)F)n2)CCCCC3)cc1	none
CC(NC(=O)CCC(=O)NC(C)C1COc2ccccc2O1)C1COc2ccccc2O1 (configuration not stated)	none
Cc1cc(C)cc(NC(=O)CSc2nnc(-c3ccccc3Br)o2)c1	none
COc1ccc(Cl)cc1NC(=O)COc1cccc(-n2cnnn2)c1	HTR1E agonist 35
CCCCCCNC(=O)c1c(N)n(/N=C/c2ccco2)c2nc3ccccc3nc12	5HT1a ag 30.8
COC(=O)Cn1ncc2c3ccccc3n(C)c2c1=O	none
CCOC(=O)N1CCC(Nc2c(NCCN3CCN(Cc4ccccc4)CC3)c(=O)c2=O)CC1	none
Cn1c(=O)[nH]c(=O)c2[nH]c(N(Cc3ccccc3)Cc3ccccc3)nc21	5HT1E antag 28.8
CCOC(=O)N1CCC(Nc2c(NCCCN(CC)c3cccc(C)c3)c(=O)c2=O)CC1	HTR1E agonist 22.1
CCCCn1nc(NC(=O)c2cccs2)c2cc3cc(OC)ccc3nc21	5HT1a ag 22
O=C(CSc1nc2ccccc2c(=O)[nH]1)Nc1ccc(S(=O)(=O)N2CCCC2)cc1	none
COC(=O)NCc1cc2cc(Cl)ccc2[nH]1	none
CCOC(=O)CN(C(=O)CSc1nnc(-c2ccc(OC)c(OC)c2)o1)c1ccc(F)cc1	5HT1a ag 22
N#CCc1nnc2n1-c1ccccc1CCC2	none
CCOC(=O)c1ccccc1NC(=O)CSc1nnc(COc2ccccc2C)n1C	none
C=CCn1c(=O)c(C#N)cc2c(=O)n3ccccc3nc21	HTR1E agonist 16, 5HT1a ag 43
Cn1ncc(N)c1C(=O)Nc1cccc(C(F)(F)F)c1	5HT1a ag 45
CCCCn1c(NC(=O)c2ccccc2Cl)c(C#N)c2nc3ccccc3nc21	5HT1a ag 27
O=C(Cn1cnc2ccccc2c1=O)NCc1ccco1	none
CCCOC(=O)c1ccc(OCC(O)CN2CCN(C(=O)c3ccccc3)CC2)cc1 (configuration not stated)	HTR1E agonist 47.9
CC(C)CNC(=O)c1cccc(NC(=O)C2CCCO2)c1 (configuration not stated)	none
COc1cc2c(cc1OC)C1=C(C#N)CC/C(=N\S(=O)(=O)c3ccccc3)N1CC2	5HT1E antag 66
CC(C)(C)c1[nH]nc2c1C(Cc1ccccc1)C(C#N)=C(N)O2 (configuration not stated)	none
COC(=O)CSc1nnc([C@H](CC(C)C)NC(=O)OC(C)(C)C)o1	none
OCCN1CCN(CCCN2c3ccccc3Sc3ccc(C(F)(F)F)cc32)CC1	none (no result: HEK293 NFkB inh, 5HT1a antag)
CCCCc1c(O)nc(SCC(=O)NCCc2ccc(OC)c(OC)c2)[nH]c1=O	none
CN1CCN(/C(=N\O)c2nonc2N)CC1	HTR1E agonist 55
Fc1ccccc1N1CCN(c2nc3ccccc3n3nnnc23)CC1	none
CCOCCn1c(=O)c2c(nc3n2CCN3c2ccc(CC)cc2)n(C)c1=O	none
Cc1c(/C=N/n2cnnc2)c2ccccc2n1CCOc1ccccc1	5HT1E antag 33.7
CCSCc1nnc(SCC(=O)c2ccc(OC)cc2)n1C	none
O=C(O)CCn1[nH]c(=O)ccc1=O	none
CCOc1ccccc1NC(=O)CCSc1nc2n[nH]c(C)c2c(=N)n1-c1ccccc1Cl	none
CCC(=O)Nc1c(C#N)c2nc3ccccc3nc2n1-c1ccccc1C	none
CCCn1nnnc1NCc1cccn1C	none
CCOc1cc(C(=O)Nc2ccccc2N2CCN(S(C)(=O)=O)CC2)cc(OCC)c1OCC	none
O=c1c2ccccc2nc(N2CCN(c3ccccc3)CC2)n1Cc1ccccc1	5HT1a antag 46.8
CCNc1ccc(C(=O)OCC)cc1NC(=O)c1cccc(N(C)C)c1	5HT1E antag 45, HEK293 NFkB inh 42
N#Cc1cc2c(=O)n3ccccc3nc2n(Cc2cccnc2)c1=N	none
O=C(NC1=NCCS1)C1COc2ccccc2O1 (configuration not stated)	HEK293 NFkB inh 58
N#CCSc1nc2sc3c(c2c(=O)n1C1CCCCC1)CCCC3	HTR1E agonist 13 (no result: HEK293 NFkB inh, 5HT1a antag)

Compound activity deposited in PubChem BioAssay by The Scripps Research Institute Molecular Screening Center.
